An excerpt weighted towards active compounds, which were near 8.9% of everything screened.
Lmaj promast: Leishmania major promastigote growth inhibition, primary screen | Leishmania major promastigotes, resazurin fluorescence viability | inhibition, % at 10 µM | 9% of 200,000 active; in the data active = inhibition above about 50%;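 also: promastigotes grown with compound for 44 hours at 28 °C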
b-catenin transl: modulators of beta-catenin nuclear translocation, primary screen, imaging, HeLa cells, immunofluorescence, high-content. nuclear translocation activity, % at 5 µM. 0.3% of 190,000 active;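 active = nuclear translocation activity above 50% at 5 µM, with a well cell count of 50 or more; inconclusive = wells under 50 cells across six images, flagged as toxic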;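 also: per-cell ratio of nuclear to cytoplasmic median beta-catenin stain intensity; plate controls were DMSO negative control for no effect and GSK-3 inhibitor IX positive control for full effect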
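Assay system: human HeLa cells, native beta-catenin; doses: 5 µM primary, 0.02–20 µM confirmation; incubation: compound treatment 24 h, 37°C, 5% CO2; technique: fluorescence imaging of beta-catenin antibody stain plus DAPI; measure: % activation, nuclear-to-cytoplasmic median beta-catenin signal ratio per cell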
Dynein transport: inhibitors of GR-EGFP nuclear translocation, primary screen, dynein cargo transport inhibitor project, imaging, high-content, 3617.4 mouse cells; test concentration mostly 20 µM; stimulated with dexamethasone, 1 µM; stronger effect = lower value; z-score, hits read low; 0.47% of 220,000 active; AID 1381, 2008;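 active = plate z-score of nuclear minus cytoplasmic receptor signal below a set negative limit, without overly bright fluorescence or cell loss, cut at about -3.5 in these data, passing the limit was not always enough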;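 also: z-score of nuclear minus cytoplasmic ring GR-EGFP intensity difference per well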
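Also added: dexamethasone, 1.0 µM final. Medium: tet-free, stripped-serum medium. Detection: fixed, Hoechst-stained cells imaged at 10x for EGFP. Read-out: nuclear-to-cytoplasmic GR-EGFP distribution per well. Times: induction 48 h, compound 1 h, agonist 30 min.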
MT stabilize HCS: microtubule stabilizers in HeLa cells, primary screen, imaging, high-content imaging; % tubulin-high responders, % at 10 µM; HeLa tubulin immunostaining HCS, 24 h; share of cells brighter than vehicle mean+2SD; 0.83% of 200,000 active;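 active = plate Z-score above 3 for both tubulin-high and condensed-nucleus cell shares, with cell loss under 80%, at 10 µM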;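 also: anti alpha tubulin signal scored within the nucleus-defined area of each cell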
HSV augment: enhancers of HSV replication in host cells, fold increase, host cell viability | maximum fold increase | HSV replication augmentation in cells | 0.005% of 220,000 active; in the data active = maximum fold increase above about 1.5; inconclusive = no clear call, values can overlap the other calls; tested in PC3 cells
Numbers without * were called inactive; i = inactive; ? = inconclusive; · = no result given.

SMILES | Lmaj promast | b-catenin transl | Dynein transport | MT stabilize HCS | HSV augment
Cc1cc(C)cc(NC(=O)C/C(N)=N/O)c1 | -6 | -2 | 0.34 | 1 | i
Cc1ccc(-n2nc3c(c2NC(=O)C(C)(C)C)CSC3)c(C)c1 | 0 | -3 | -0.052 | 4 | i
CN(C)/C=C(\C#N)c1nc2ccccc2[nH]1 | 18 | · | -0.81 | 2 | i
Clc1cccc(CSC2=NCCCN2)c1 | 60* | -2 | -0.099 | 4 | i
CS(=O)(=O)N(CC(=O)NCc1ccncc1)c1ccc(Cl)c(Cl)c1 | -2 | · | 0.92 | 2 | i
COc1ccc(-c2nc(-c3ccccn3)nc(N3CCN(C)CC3)c2C#N)cc1 | 11 | 1 | -0.28 | 3 | i
Cc1ccc(OCC(=O)NNc2c3ccccc3nc3ccccc23)cc1 | 97* | 1 | -0.81 | 1 | i
NS(=O)(=O)c1cccc(NC(=S)NCc2ccc3c(c2)OCO3)c1 | 6 | -1 | -0.63 | 3 | i
Cc1ccc(NC2=CC(=O)CC(c3ccccc3)C2)cc1 (centres undefined) | -1 | 10 | -0.37 | 20* | i
COc1ccc(CC(=O)Nc2ccc3c(c2)CCC3)cc1OC | 0 | 2 | 3.4 | 2 | i
CC1(C)C2CC=C(/C=N/NC(=O)c3ccc(O)cc3)C1C2 (centres undefined) | 94* | -2 | 0.93 | 5 | i
CC(=O)OCC(=O)Nc1ccc([N+](=O)[O-])cc1Cl | -2 | -1 | -0.73 | 4 | i
CCOc1cnn(-c2cc(Oc3ccc(C)cc3)ncn2)c(=O)c1Cl | -2 | · | -0.3 | 2 | i
CCN(CC)CCN(Cc1cc2ccc(C)cc2[nH]c1=O)C(=O)NC1CCCCC1 | 5 | 0 | -0.086 | 4 | i
COC(=O)c1sc(C(F)(F)F)c(-c2ccccc2)c1S(=O)(=O)NC(C)(C)C | · | -1 | -0.088 | · | i
COc1ccc(CNC(=O)C(c2ccc(C)cc2)N(Cc2cccs2)C(=O)c2ccc3c(c2)OCCO3)cc1 (centres undefined) | 99* | -2 | -1.1 | 3 | i
COc1cc(OC)c2nc(C)c3c(c2c1)N(c1ccc(O)cc1)CC3 | 99* | · | -0.99 | 3 | ·
COc1ccc(-c2noc(-c3ccccc3C(=O)Nc3cccnc3)n2)cc1 | 22 | 3 | 1.5 | 3 | i
Cc1ccc(S(=O)(=O)Nc2ccc(-c3nc4cc(NS(=O)(=O)c5ccc(C)cc5)ccc4o3)cc2)cc1 | 98* | · | 0.37 | 3 | i
C/C(N)=C(/C#N)C(=O)COC(=O)CC12CC3CC(CC(C3)C1)C2 | 97* | -2 | 0.18 | 2 | i
COc1ccc(CCNS(=O)(=O)c2ccccc2)cc1OC | -6 | · | -0.22 | 3 | i
CCOC(=O)C1(CCOc2ccccc2)CCN(Cc2ccc(-n3cccn3)cc2)CC1 | 90* | -1 | 0.087 | 2 | i
COc1ccc(C(=O)Nc2cc(C)on2)cc1[N+](=O)[O-] | 3 | -2 | -0.052 | 3 | i
CCOC(=O)c1ccc(Nc2cnc3ccccc3n2)cc1 | -4 | 0 | 0.47 | 2 | i
COc1ccc(-c2cc(=Nc3ccc(C)cc3)c3ccccc3o2)cc1 | 63* | -2 | 0.42 | 2 | i
SMILES | Lmaj promast | b-catenin transl | Dynein transport | MT stabilize HCS | HSV augment
CCOC(=O)CSc1nnc(NC(=O)c2cc([N+](=O)[O-])cc([N+](=O)[O-])c2)s1 | 82* | -1 | 0.99 | 2 | i
CC(C)[C@H](NC(=O)c1ccccc1Cl)C(=O)Nc1nc(-c2ccccn2)cs1 | 99* | 1 | -0.62 | 3 | i
CC(=O)Nc1ccccc1-c1nc2ccc(C(=O)N3CCN(c4cc(C)ccc4C)CC3)cc2[nH]c1=O | 56* | · | -0.82 | 5 | i
O=C(NCc1ccco1)C12CC3CC(CC(C3)C1)C2 | 0 | -2 | 1.3 | 6 | i
Cc1nn(C)cc1CN1CCCC(C(=O)c2ccc(-c3ccccc3)c(F)c2)C1 (centres undefined) | 97* | 1 | -1.4 | 3 | i
CC(C)(C)n1nc2c(c1NC(=O)Cc1ccc(F)cc1)CSC2 | -3 | · | 0.26 | 8 | i
O=C(CN1CCOCC1)Nc1nc(-c2ccc3c(c2)CCN3S(=O)(=O)c2ccccc2)cs1 | 68* | 4 | -0.98 | 2 | i
COC(=O)c1[nH]c2ccc(C)cc2c1NC(=O)C1=COCCO1 | 1 | -6 | -0.18 | 1 | i
NC(=O)c1ccsc1NC(=O)CSc1ccccc1F | 10 | -2 | 0.49 | 1 | i
CCc1ccc(NC(=O)c2onc(C)c2Cl)cc1 | -6 | · | -0.048 | 3 | i
O=C(NC1CCN(Cc2ccccc2)CC1)C1COc2ccccc2O1 (centres undefined) | 92* | -4 | -0.57 | 8 | i
COc1ccc(NC(=O)Cn2nnc(-c3ccccc3N)n2)cc1OC | 7 | 0 | 0.48 | 3 | i
COc1ccccc1/C=C/C=N/NC(=O)c1ccc2nc[nH]c2c1 | 56* | -2 | -0.5 | 2 | i
S=C(Nc1ccc(Cl)cc1)NC1CC2CCCC(C1)N2C1CC1 (centres undefined) | 38 | 2 | 0.64 | 4 | i
C/C(=N\O)C(C)(C)Nc1ccc(Cl)cc1 | · | 0 | 0.16 | · | i
Cc1[nH]c2ccccc2c1/C=N/Nc1ccccn1 | 56* | -1 | -1.6 | 3 | i
CN(c1ccccc1)S(=O)(=O)c1ccc(NC(=O)c2ccccc2)cc1 | 24 | 1 | -0.16 | 2 | i
COc1cc(OC)cc(C(=O)N[C@H](C(=O)Nc2nnc(C3CC3)s2)C(C)C)c1 | 16 | -4 | 1.5 | 6 | i
COc1ccc(C2CC(=O)c3cnn(-c4nc(C)cc(C)n4)c3C2)cc1 (centres undefined) | 78* | 9 | -0.92 | 40* | i
O=C(Nc1ccc(F)cc1)Nc1nnc(-c2ccncc2)s1 | 27 | 4 | 0.075 | 3 | i
Cn1cc(Cl)c(C(=O)OCC(=O)Nc2nc(-c3ccc(Br)cc3)cs2)n1 | 100* | · | 0.26 | 1 | i
COc1ccccc1NC(=S)N1CCn2cccc2C1c1cccnc1 (centres undefined) | 78* | 0 | 0.02 | 2 | i
CCOC(=O)c1ccc(N=Cc2nc(-c3ccccc3)oc2OC(C)=O)cc1 | -1 | -6 | 0.42 | 2 | i
CC(=O)c1ccc(COC(=O)c2ccccc2NC(=O)C(C)C)cc1 | -6 | 0 | 1.5 | 5 | i
CN1CC=C2C(C#N)=C(N)C(C#N)(C#N)[C@H](c3ccoc3)[C@H]2C1 | 8 | · | 8.1 | 2 | ?
CCn1c2ccc(/C(C)=N\O)cc2c2cc(/C(C)=N\O)ccc21 | 54* | -1 | -0.84 | 2 | i

High-throughput results deposited in PubChem by several laboratories.
